Results on two molecules are retold here after ChEMBL document CHEMBL5033992, “Discovery and Synthesis of a Pyrimidine-Based Aurora Kinase Inhibitor to Reduce Levels of MYC Oncoproteins” (J Med Chem, 2021).

Active and inactive are the calls of the source. Some results are limits rather than exact numbers.

One series deals with NCI-H209. Put plainly: Growth inhibition of human NCI-H209 cells assessed as reduction in cell viability after 72 hrs by PrestoBlue Cell Viability assay. It is filed as functional, cell-based. Conditions: NCI-H209, 72 h. The essentials: (§1)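 Cells seeded at 5000–10,000 per well; after 24 h, treated with an eight-point titration from 0 to 10 μM in triplicate. After 72 h exposure, viability read by PrestoBlue fluorescence, and IC50 computed from the titration. SCLC lines grown in RPMI1640 and SK-N-BE(2) in MEM, each with 10% FBS.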

For series [1], the target named is Aurora kinase B (Homo sapiens) (UniProt Q96GD4). Kind of series: Inhibition of Aurora B phosphorylation in human SKNBE2 cells assessed as reduction in phosphorylation at Thr 232 residue at 50 to 1000 nM after 24 hrs by Western blot analysis. It counts as cell-based. Conditions: dose 50-1000 nM. The essentials:
(§2)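 Cells treated with compound at various concentrations for 24 h, then washed in PBS, lysed in Laemmli buffer and boiled 10 min. Lysates run on SDS-PAGE, transferred to PVDF and probed with antibodies, then AP- or HRP-conjugated secondaries with chemiluminescent detection. Loading control β-actin. NCI-H82 grown in RPMI1640 and SK-N-BE(2) in MEM, each with 10% FBS. Relative levels quantified from triplicate experiments.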
A general note: In western blotting, separated proteins are transferred to a membrane and probed.

Series [2] can be described thus: Clearance in ICR mouse at 2 mg/kg, iv measured up to 24 hrs by LC-MS/MS analysis. It is filed as ADME, organism-based. Conditions: in vivo.
A further series concerns SKNBE2. Put plainly: Inhibition of Histone H3 phosphorylation in human SKNBE2cells assessed as reduction in phosphorylation at Ser 10 residue at 50 to 1000 nM after 24 hrs by Western blot analysis. Conditions: dose 50-1000 nM. The essentials: as §2
The nature of series [3]: Toxicity in athymic nu/nu nude mouse xenografted with NCI-H446 cells assessed as reduction in body weight at 50 mg/kg, iv administered at 5 on-2-off for 2 to 4 weeks relative to control. It counts as organism-based. The arrangement: scale not given: the % may be the effect or the level left. Conditions: in vivo, time 2-4 weeks. The essentials:
(§3)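 Male athymic nu/nu mice, 6 weeks old, inoculated subcutaneously with 1 × 10⁶ NCI-H446 cells in saline with 50% Matrigel. Dosing IV or oral, vehicle 5% dimethylacetamide/95% PEG400, on a 5-on-2-off schedule for 2–4 weeks once tumors reached ≥200 mm³. Caliper volume = length × width²/2; tumors and body weight measured at least twice weekly. ANOVA with Student–Newman–Keuls, P < 0.05.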

Series [4] can be described thus: Volume of distribution at steady state in ICR mouse at 2 mg/kg, iv measured up to 24 hrs by LC-MS/MS analysis. It counts as ADME, organism-based. Conditions: in vivo, read-out: Vdss.
Series [5] has as its target Aurora kinase B (Homo sapiens) (UniProt Q96GD4). Kind of series: Inhibition of Aurora B phosphorylation in human NCI-H82 cells assessed as reduction in phosphorylation at Thr 232 residue at 50 to 1000 nM after 24 hrs by Western blot analysis. It is filed as cell-based. To be noted: dose 50-1000 nM. The essentials:
as §2

Series [6] can be described thus: Growth inhibition of human NCI-H841 cells assessed as reduction in cell viability after 72 hrs by PrestoBlue Cell Viability assay. It counts as functional, cell-based. Conditions: NCI-H841, 72 h. The essentials:
as §1

Series [7] addresses T1, Aurora kinase A (Homo sapiens) (UniProt O14965).
T1 sequence (whole entry): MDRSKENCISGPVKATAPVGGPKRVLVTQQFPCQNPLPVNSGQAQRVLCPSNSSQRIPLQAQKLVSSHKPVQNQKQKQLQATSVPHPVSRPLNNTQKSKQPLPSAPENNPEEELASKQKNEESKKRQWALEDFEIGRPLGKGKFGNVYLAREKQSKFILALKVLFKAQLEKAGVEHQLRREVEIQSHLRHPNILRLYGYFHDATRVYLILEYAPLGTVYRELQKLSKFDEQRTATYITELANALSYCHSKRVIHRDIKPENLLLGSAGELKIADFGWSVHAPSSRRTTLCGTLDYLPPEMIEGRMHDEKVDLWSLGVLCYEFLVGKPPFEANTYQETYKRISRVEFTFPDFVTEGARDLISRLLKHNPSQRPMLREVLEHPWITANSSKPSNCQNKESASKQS
Conditions: NCI-H82, dose 50-1000 nM, time 24.0 hrs.

The test system of series [8] is NCI-H82. Kind of series: Inhibition of Histone H3 phosphorylation in human NCI-H82 cells assessed as reduction in phosphorylation at Ser 10 residue at 50 to 1000 nM after 24 hrs by Western blot analysis. Conditions: dose 50-1000 nM. It counts as cell-based. The essentials: as §2
Series [9] is described as follows: Half life in ICR mouse at 10 mg/kg, po measured up to 24 hrs by LC-MS/MS analysis. It counts as ADME, organism-based. To be noted: in vivo.
Series [10] in a line: Half life in ICR mouse at 2 mg/kg, iv measured up to 24 hrs by LC-MS/MS analysis. Conditions: in vivo. It counts as ADME, organism-based.
Series [11] deals with NCI-H82. Put plainly: Down regulation of Cyclin B1 expression in human NCI-H82 cells at 50 to 1000 nM after 24 hrs by Western blot analysis. It counts as functional, cell-based. To be noted: dose 50-1000 nM. The essentials: as §2
The target of series [12] is T1, Aurora kinase A (Homo sapiens). To be noted: SKNBE2, dose 50-1000 nM, time 24.0 hrs.
The test system of series [13] is SK-N-BE(2). Kind of series: Down regulation of Cyclin B1 expression in human SKNBE2 cells at 50 to 1000 nM after 24 hrs by Western blot analysis. To be noted: dose 50-1000 nM. It counts as functional, cell-based. The essentials:
as §2

The nature of series [14]: AUC (0 to inf) in ICR mouse at 10 mg/kg, po measured up to 24 hrs by LC-MS/MS analysis. It is filed as ADME, organism-based. The arrangement: route oral, dose 10 mg/kg, time <=24. To be noted: in vivo.
Series [15] concerns NCI-H82. Kind of series: Down regulation of cMYC protein expression level in human NCI-H82 cells at 1 uM incubated for 2 to 4 hrs in presence of MG132 by Western blot analysis. It counts as functional, cell-based. To be noted: time 2-4 hrs.
Series [16] deals with NCI-H82. Kind of series: Induction of cell cycle arrest in human NCI-H82 cells at 1 uM after 24 hrs by Propidium iodide staining based flow cytometric analysis. It counts as functional. For orientation: In flow cytometry, cells or beads pass a laser one at a time.
The nature of series [17]: Oral bioavailability in ICR mouse at 10 mg/kg measured up to 24 hrs by LC-MS/MS analysis. It is filed as ADME, organism-based. Conditions: in vivo.
Series [18] has as its system SK-N-BE(2). Kind of series: Growth inhibition of human SKNBE2 cells assessed as reduction in cell viability after 24 hrs by PrestoBlue Cell Viability assay. To be noted: SKNBE2, 24 h.
Series [19] is described as follows: AUC (0 to inf) in ICR mouse at 2 mg/kg, iv measured up to 24 hrs by LC-MS/MS analysis. The arrangement: route intravenous, dose 2 mg/kg, time <=24. It is filed as ADME, organism-based. To be noted: ICR, in vivo.
For the next series, the system named is NCI-H526. Put plainly: Growth inhibition of human NCI-H526 cells assessed as reduction in cell viability after 72 hrs by PrestoBlue Cell Viability assay. It counts as functional, cell-based. To be noted: NCI-H526, 72 h. The essentials:
as §1

The nature of series [20]: Tmax in ICR mouse at 10 mg/kg, po measured up to 24 hrs by LC-MS/MS analysis. It is filed as ADME, organism-based. To be noted: in vivo.
Series [21] can be described thus: Cmax in ICR mouse at 10 mg/kg, po measured up to 24 hrs by LC-MS/MS analysis. To be noted: in vivo. The arrangement: route oral, dose 10 mg/kg, time <=24. It counts as ADME, organism-based.
Series [22] has as its system NCI-H446. Kind of series: Anti-tumor activity against human NCI-H446 cells xenografted in athymic nu/nu nude mouse assessed as reduction in tumor volume at 50 mg/kg, po administered at 5 on-2-off for 3 weeks and further dosed 100 mg/kg, po for 4 th week relative to control. Conditions: time 4.0 weeks. It counts as functional, organism-based. The essentials:
as §3

Series [23] deals with NCI-H446. Put plainly: Induction of apoptosis in human NCI-H446 cells xenografted in athymic nu/nu nude mouse assessed as increase in cleaved PARP1 protein expression level at 100 mg/kg, po measured up to 24 hrs by Western blot analysis. Conditions: time hrs <=24. On the technique in general: In xenograft studies the graft and the host belong to different species.
Series [24] concerns NCI-H446. Put plainly: Anti-tumor activity against human NCI-H446 cells xenografted in athymic nu/nu nude mouse assessed as reduction in tumor volume at 50 to 100 mg/kg, po administered at 5 on-2-off for 2 to 4 weeks. It counts as functional, organism-based. To be noted: dose 50-100 mg/kg, time 2-4 weeks. The essentials: as §3
Series [25] deals with NCI-H446. Put plainly: Effect on cMYC protein expression level in human NCI-H446 cells xenografted in athymic nu/nu nude mouse at 100 mg/kg, po measured upto 24 hrs by western blot analysis relative to control. To be noted: time hrs <=24.
Series [26] in a line: Toxicity in athymic nu/nu nude mouse xenografted with NCI-H446 cells assessed as reduction in body weight 50 mg/kg, po administered at 5 on-2-off for 3 weeks and further dosed 100 mg/kg, po for 4 th week relative to control. It counts as organism-based. Also on record: scale not given: the % may be the effect or the level left. To be noted: in vivo, 672 h, at 50 to 100 mg/kg, dose 50-100 mg/kg, time 4 weeks. The essentials: as §3

The nature of series [27]: Inhibition of Histone H3 phosphorylation in human NCI-H446 cells xenografted in assessed as reduction in phosphorylation at Ser 10 residue at 100 mg/kg, po measured upto 8 hrs by western blot analysis relative to control.
Series [28] deals with NCI-H446. Put plainly: Induction of apoptosis in human NCI-H446 cells xenografted in athymic nu/nu nude mouse assessed as increase in cleaved CASP3 protein expression level at 100 mg/kg, po measured up to 24 hrs by IHC analysis. Conditions: time hrs <=24.
Series [29] in a line: Toxicity in athymic nu/nu nude mouse xenografted with NCI-H446 cells assessed as reduction in body weight at 50 to 100 mg/kg, po administered at 5 on-2-off for 2 to 4 weeks relative to control. It counts as organism-based. The arrangement: scale not given: the % may be the effect or the level left. To be noted: in vivo, dose lower 50 mg/kg, time lower 2 weeks, dose upper 100 mg/kg, time upper 4 weeks. The essentials: as §3

Chain of Aurora kinase B (Homo sapiens) (Q96GD4 whole entry): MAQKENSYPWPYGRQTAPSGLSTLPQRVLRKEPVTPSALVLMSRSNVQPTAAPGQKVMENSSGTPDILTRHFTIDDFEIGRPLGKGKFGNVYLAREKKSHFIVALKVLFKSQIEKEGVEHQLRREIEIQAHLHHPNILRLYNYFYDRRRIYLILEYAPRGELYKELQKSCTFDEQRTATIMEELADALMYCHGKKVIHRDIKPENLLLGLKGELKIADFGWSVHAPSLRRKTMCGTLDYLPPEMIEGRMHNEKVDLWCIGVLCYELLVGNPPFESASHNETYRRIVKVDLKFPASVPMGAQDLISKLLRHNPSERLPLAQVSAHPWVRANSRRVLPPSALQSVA

Broadly, the IC50 is the midpoint of a concentration-inhibition curve. For orientation: clearance means a measure of how efficiently the substance is removed, as volume per time. As usually defined, the half-life is the time needed for the level to fall by half in the phase considered. For orientation: AUC(0-inf) means the area under the concentration-time curve extrapolated to infinity. By bioavailability is commonly meant the share of a dose that reaches the circulation, judged against a reference dose that is usually intravenous. One may read the Tmax as the time at which the peak concentration occurs. A word on the Cmax: it is the peak of the concentration-time curve. Regarding `CCN1CCN(c2cc(Nc3cc(C)[nH]n3)nc(N[C@H]3CCN(C(=O)c4ccc(Cl)cc4F)C3)n2)CC1`, the IC50 in the series with NCI-H209 was 0.0207 µM; in series [6], 2.09 µM; in the series with SK-N-BE(2) [18] it was 0.001 µM; in the series on NCI-H526, under 0.1 µM. For the same molecule, the inhibition entry in series [1], in series [5], in series [7] and in series [12] was “Dose-Dependent Effect” each time. Further, the clearance in series [2] turned out to be 53.7 mL/min/kg. Besides, the inhibition result with SKNBE2 and with NCI-H82 [8] was “Active” throughout. Also, the Activity in series [3] was under 5%. In addition, in series [4], the Vd was determined as 11.3 L/kg. Also, the half-life is 1.6 h in [9] and 4 h in series [10]. Besides, the outcome in the series on NCI-H82 [11], in the series on SK-N-BE(2) [13] and with NCI-H82 [16] was Active. Moreover, the results for the AUC(0-inf) in series [14] and in [19] were 533 ng·h/mL and 703 ng·h/mL, respectively. For the same molecule, the result with NCI-H82 [15] was inactive. Besides, the bioavailability in [17] was 16.8%. Besides, the time to peak (Tmax) in [20] stood at 1 h. The same molecule had a Cmax in [21] of 395 ng/mL.
Broadly, the inhibition in vivo is the drop in the measured response relative to a control, in per cent. Take `CCC(=O)n1nc(C)cc1Nc1cc(N2CCN(CC)CC2)nc(N[C@H]2CCN(C(=O)c3ccc(Cl)cc3F)C2)n1`: the clearance in series [2] stood at 21.3 mL/min/kg. Also, the result with NCI-H446 [22], with NCI-H446 [23], with NCI-H446 [25] and in the series on NCI-H446 [28] was Active. Moreover, in series [4], the Vd came to 3.4 L/kg. Further, the results for the Activity entry (in the series on NCI-H446 [24]; in series [26]; in series [29]) were “Dose-Dependent Effect”, under 5% and under 5%, respectively. Besides, the figures for the half-life in [9] and in series [10] were 2.7 h and 4.8 h, respectively. For the same molecule, the inhibition in vivo at 100 mg/kg in [27] is over 90%. In addition, the AUC(0-inf) in series [14] stood at 4400 ng·h/mL; in series [19], 1410 ng·h/mL. For the same molecule, the Tmax in [20] was 0.3 h. This molecule gave a Cmax in series [21] of 2080 ng/mL.
